This note sets out measurements from PMC2896288 (Journal of molecular biology, 2010).

Test [1] concerns the target human Mcl-1 (residues 172-327) (Homo sapiens, UniProt Q07820). In words: Fluorescence polarization competition binding assay, Mcl-1. The conditions noted are these: FP competition binding assay. The method, boiled down:
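c-myc-tagged human Mcl-1 (172-327) from E. coli BL21(DE3), TEV-cleaved from MBP, at 50 nM. Serially diluted unlabelled 23-residue peptides are premixed with Mcl-1 first. FITC-Bim-BH3 (10 nM) is then added and mixed overnight at 37 °C, returned to room temperature and anisotropy read. Buffer: phosphate, pH 7.8. Ki from complete competitive binding model fitting five parameters, Bim Kd fixed 1 nM; unlabelled Bim-BH3 reference; ≥2 experiments, SD.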
(In fluorescence polarisation assays a small probe gives low polarisation when free and higher when bound to something large.)

For test [2], the target named is human Bcl-xL (residues 1-209) (Homo sapiens, UniProt Q07817). In words: Fluorescence polarization competition binding assay, Bcl-xL. The conditions noted are these: FP competition binding assay.
Test [3] addresses human Bcl-xL (residues 1-209), c-myc tagged (human) (UniProt Q07817). The test is described as follows: fluorescence polarisation.
Test [4] deals with human Mcl-1 (residues 172-327), c-myc tagged (human) (UniProt Q07820). The test is described as follows: fluorescence polarisation.
Another test concerns the target Bcl-xL (Homo sapiens, UniProt Q07817). The test is described as follows: Yeast surface display binding, soluble Bcl-xL. The conditions noted are these: yeast cells displaying the peptide titrated with soluble Bcl-xL. The gist of the method: (§1)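 EBY100 yeast displaying the BH3 peptide as Aga2p fusion with C-terminal FLAG tag, incubated with c-myc-tagged pro-survival protein. Expression is read by anti-FLAG/FITC and binding by anti-c-myc/PE. Cells are gated by forward scatter on a FACScan flow cytometer, typically 10,000 events analysed.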

The target of a further test is Mcl-1 (Homo sapiens, UniProt Q07820). The test is described as follows: Yeast surface display binding, soluble Mcl-1. To be noted: yeast cells displaying the peptide titrated with soluble Mcl-1. The gist of the method: as §1
Test [5] concerns the target T1, human Bcl-w (residues 1-164), c-myc tagged (human), Q92843.
T1 chain: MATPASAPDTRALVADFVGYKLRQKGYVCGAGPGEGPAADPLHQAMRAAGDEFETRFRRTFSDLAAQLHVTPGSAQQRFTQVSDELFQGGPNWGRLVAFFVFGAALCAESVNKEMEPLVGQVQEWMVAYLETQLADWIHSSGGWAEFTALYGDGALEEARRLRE
In words: SEC. The conditions noted are these: remark: other sources report otherwise.

human Mcl-1 (residues 172-327), c-myc tagged (human), sequence (Q07820 172-327): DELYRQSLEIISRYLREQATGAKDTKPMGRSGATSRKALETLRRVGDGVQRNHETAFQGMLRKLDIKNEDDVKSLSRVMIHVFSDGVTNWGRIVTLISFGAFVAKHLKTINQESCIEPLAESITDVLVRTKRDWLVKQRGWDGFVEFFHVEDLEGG
human Bcl-xL (residues 1-209), sequence (Q07817 1-209): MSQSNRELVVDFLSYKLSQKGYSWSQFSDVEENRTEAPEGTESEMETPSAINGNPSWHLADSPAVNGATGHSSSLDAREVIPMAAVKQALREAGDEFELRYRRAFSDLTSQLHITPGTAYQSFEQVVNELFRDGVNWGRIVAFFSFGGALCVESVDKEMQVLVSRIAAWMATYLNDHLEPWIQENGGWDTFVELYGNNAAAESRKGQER
human Bcl-xL (residues 1-209), c-myc tagged (human), sequence (Q07817 1-209): as above
Bcl-xL, sequence (Q07817 1-209): as above
human Mcl-1 (residues 172-327), sequence (Q07820 172-327): as the sequence (Q07820 172-327) above
Mcl-1, sequence (Q07820 172-327): as above

Regarding `CC[C@H](C)[C@H](NC(=O)[C@H](CCCNC(=N)N)NC(=O)[C@H](CCCNC(=N)N)NC(=O)[C@H](CC(C)C)NC(=O)[C@H](CCC(=O)O)NC(=O)[C@H](CCC(N)=O)NC(=O)[C@H](C)NC(=O)[C@@H](NC(=O)[C@H](Cc1c[nH]c2ccccc12)NC(=O)[C@@H](NC(=O)[C@H](CCC(=O)O)NC(=O)[C@@H]1CCCN1C(=O)[C@H](CCCNC(=N)N)NC(C)=O)[C@@H](C)CC)[C@@H](C)CC)C(=O)NCC(=O)N[C@@H](CC(=O)O)C(=O)N[C@@H](CCC(=O)O)C(=O)N[C@H](C(=O)N[C@@H](CC(N)=O)C(=O)N[C@@H](C)C(=O)N[C@@H](Cc1ccc(O)cc1)C(=O)N[C@@H](Cc1ccc(O)cc1)C(=O)N[C@@H](C)C(=O)N[C@@H](CCCNC(=N)N)C(N)=O)C(C)C` [Phe4aVal mutation in Bim-BH3], the “increase of affinity for Mcl-1 relative to Bim-BH3” value in test [1] is reported as “more than 10 fold”. The “reduction of affinity for Bcl-xL relative to Bim-BH3” value in test [2] is on record as about 30 fold. As to “Bim-BH3 with a Phe4aVal mutation (synthetic peptide)”, the figures for the inhibition constant Ki in test [3] and in test [4] were 30 nM and under 0.1 nM, respectively.

As for “Bim-BH3: peptide derived from the BH3 region of human Bim; N-acetylated, C-amidated 23-mer in solution assays”, the “dissociation constant, yeast-displayed peptide, Bcl-xL” value with Bcl-xL is listed as “low nanomolar range”. The “dissociation constant, yeast-displayed peptide, Mcl-1” value in the test with Mcl-1 is recorded as “low nanomolar range”. Molecule “unlabeled Bim-BH3 peptide (23-residue synthetic peptide)” yielded a Ki in test [4] of 2 nM.

B1: human Bcl-w (residues 1-164), c-myc tagged, Q92843 1-164 (domain or fragment)
chain: MATPASAPDTRALVADFVGYKLRQKGYVCGAGPGEGPAADPLHQAMRAAGDEFETRFRRTFSDLAAQLHVTPGSAQQRFTQVSDELFQGGPNWGRLVAFFVFGAALCAESVNKEMEPLVGQVQEWMVAYLETQLADWIHSSGGWAEFTALYGDGALEEARRLRE
B1 showed an oligomeric fraction in test [5] of 58%.

A word on the Ki: it is a measure of affinity in units of concentration, obtained from inhibition or displacement. Read a high Ki as weaker binding.
